Experimental data: ChEMBL document CHEMBL4651341, “The discovery of a novel series of compounds with single-dose efficacy against juvenile and adult Schistosoma species” (PLoS Negl Trop Dis, 2021)
In brackets after ≈: the same amount, converted by molar mass.

Columns and labels:
[1] = Mean plasma concentration at 24h in Swiss albino male mice at […] per compound (administered orally in a mixture of 5 compounds to 3 mice) assessed by LCMS/MS.; format: ADME, organism-based; settings: mouse, po
[2] = Mean volume of distribution at steady state in Swiss albino male mice at 1 mg/kg per compound (administered iv in a mixture of 5 compounds to 3 mice) assessed by LCMS/MS.; format: ADME, organism-based; settings: mouse, in vivo, read-out: Volume
Procedure, shortened: (§1)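 Male Swiss albino mice (~30 g), 3 per experiment, mostly dosed as mixtures of 5 compounds iv via the lateral tail vein. Vehicle: 10% DMSO/90% 50 mM Na2HPO4 with 0.5% Tween-80. Plasma stored at −20 °C and quantified by LC-MS after acetonitrile precipitation.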

[3] = Mean oral bioavailability in Swiss albino male mice at […] per compound (administered in a mixture of 5 compounds to 3 mice) assessed by LCMS/MS.; note: dose 2.5 mg/kg; format: ADME, organism-based; settings: male, Swiss albino, mouse, in vivo, read-out: Bioavailability
[4] = Concentration required to kill 50% HepG2 cells as detected by MTT staining; format: toxicity, cell-based; settings: homo sapiens, read-out: TC50 (the source's name)
[5] = Mean time to peak plasma concentration in Swiss albino male mice at […] per compound (administered orally in a mixture of 5 compounds to 3 mice) assessed by LCMS/MS.; format: ADME, organism-based; settings: mouse, po
[6] = Mean half-life in Swiss albino male mice at 1 mg/kg per compound (administered iv in a mixture of 5 compounds to 3 mice) assessed by LCMS/MS.; format: ADME, organism-based; settings: mouse, in vivo; procedure, shortened: as §1
[7] = Mean observed clearance in Swiss albino male mice at 1 mg/kg per compound (administered iv in a mixture of 5 compounds to 3 mice) assessed by LCMS/MS.; format: ADME, organism-based; settings: male, Swiss albino, mouse, in vivo, read-out: Clearance (converted)
Procedure, shortened: as §1, with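 “Tween-80. Blood sampled at 5, 15, 30 min and 1, 2, 4, 8, 24 h.” for “Tween-80.”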

[8] = Mean AUC inf in Swiss albino male mice at 1 mg/kg per compound (administered iv in a mixture of 5 compounds to 3 mice) assessed by LCMS/MS.; format: ADME, organism-based; settings: male, Swiss albino, mouse, in vivo
Procedure, shortened: as §1, with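 “Tween-80. Blood sampled at 5, 15, 30 min and 1, 2, 4, 8, 24 h.” for “Tween-80.”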

[9] = Percentage of parent compound remaining after incubation for 90 minutes with cyropreserved mouse hepatocytes at a concentration of 1uM compound and […], determined by LCMS; format: ADME, tissue-based, Hepatocyte; settings: cryopreserved mouse hepatocytes, read-out: Stability
Procedure, shortened: (§2)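 Compound was incubated at 1 µM final (2 µM working solution mixed 1:1 with hepatocyte suspension) in supplemented KHB pH 7.4. Conditions: 37 °C, 5% CO2, gentle mixing, duplicates. Reaction quenched with ice-cold acetonitrile containing standard; analysed by LC-MS/MS. % remaining = AUC at t / AUC at T0.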

[10] = Percentage of parent compound remaining after incubation for 90 minutes with cyropreserved human hepatocytes at a concentration of 1uM compound and 1 million cells/uL, determined by LCMS/MS; format: ADME, tissue-based, Hepatocyte; settings: cryopreserved human hepatocytes, read-out: Stability; procedure, shortened: as §2
Schistosoma mansoni [11] = experiment: Concentration required to kill 50% of 21 day old worms 5 days after drug treatment.; format: functional, organism-based; settings: Puerto Rican, 120 h
Procedure, shortened: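 Juvenile S. mansoni (Puerto Rican strain) were perfused from CD1 mice 3 weeks post-infection and washed. They were cultured 6–8 per well in 200 µL DMEM with 2 mM glutamine, penicillin/streptomycin and 10% FCS at 37 °C, 5% CO2. Viability of individual worms was scored on day 5 after dosing (120 h).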

Schistosoma mansoni [12] = experiment: Concentration required to kill 50% of 42 day old worms 5 days after drug treatment.; format: functional, organism-based; settings: Puerto Rican, 120 h
Procedure, shortened: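 Adult S. mansoni were perfused from CD1 mice 6 weeks post-infection and washed. They were cultured 3 pairs per well in 1 mL DMEM with 2 mM glutamine, penicillin/streptomycin and 10% FCS […] at 37 °C, 5% CO2. Viability of individual worms was scored on day 5 (120 h).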

[13] = Mean plasma concentration at 4h in Swiss albino male mice at […] per compound (administered orally in a mixture of 5 compounds to 3 mice) assessed by LCMS/MS.; format: ADME, organism-based; settings: mouse, po
[14] = Concentration of drug in plasma at 4h following oral drug adminstration at given dose. Determined by LCMS/MS; format: ADME, organism-based; settings: CD1, mouse
Procedure, shortened: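 Plasma sampled from the mice of the efficacy experiments, each animal sampled once: one animal per group at 1, 4 and 8 h, two per group at 24 h. Plasma prepared by acetonitrile protein precipitation and analysed by LC-MS against a 10-point calibration line spiked in blank matrix, with QCs at three or more levels.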

[15] = Partition coefficient of compound between n-octanol and PBS (pH7.4); format: physicochemical; settings: octanol/water, pH 7.4
Procedure, shortened: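 Shake-flask method using octanol and PBS pH 7.4, each pre-saturated with the other. Compound was shaken 2 h at 850 rpm, 25 °C, then the phases were separated by centrifugation and both layers diluted and analysed by LC-MS/MS. LogD = log(octanol AUC × relative dilution / buffer AUC).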

Schistosoma mansoni [16] = experiment: Percentage of worms remaining following treatment of female CD1 mice infected with S. mansoni worms (21 day old - juvenile or 42 day old - adult) with compound by oral gavage. Worms were recovered by portal perfusion with citrate saline 8-14 days post treatment and counted. Percentages are from a mean of 5 or 6 animals.; format: functional, Mus musculus; parameters: concentration or dose not given beside the values
Procedure, shortened: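 Female CD1 mice were infected subcutaneously with 150 cercariae and treated at day 21 (juvenile) or day 42 (adult). Single oral gavage, or two doses 12 h apart, given in 7% Tween-80/3% ethanol/water (sonicated) or in 1:19 DMSO:corn oil. Controls received vehicle only. Worm recoveries are group means, n = 5–6.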

[17] = Percentage of parent compound remaining after incubation for 30 minutes with cyropreserved mouse hepatocytes at a concentration of 1uM compound and […], determined by LCMS; format: ADME, tissue-based, Hepatocyte; settings: cryopreserved mouse hepatocytes, read-out: Stability; procedure, shortened: as §2
[18] = Concentration required to kill 50% MRC-5 cells as detected by Alamar blue staining; format: toxicity, cell-based, MRC5; settings: homo sapiens, read-out: TC50 (the source's name)
[19] = Plasma protein binding determined at 10uM by LC-MS/MS.; format: ADME, cell-free; settings: mouse
Procedure, shortened: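 Equilibrium dialysis of plasma spiked at 10 µM (0.1% DMSO) against PBS pH 7.4, 6 h at 37 °C, duplicates. Both chambers analysed by LC-MS/MS after acetonitrile precipitation. % free = buffer/plasma area ratio; recovery also calculated.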

[20] = Solubility at 25 degC of compound (diluted from DMSO) in PBS at pH 7.4 determined after 24h (1h sonication, 22h shaking, 1h sonication) by LCMS/MS; format: physicochemical

| Tmax [5] | clearance [7] | AUC(0-inf) [8] | remaining at 1.5 h, 1 µM [9] | remaining at 1.5 h, 1 µM [10] | concentration at 4 h [13] | concentration at 4 h [14] | Lipophilicity [15] | SMILES | CC50 [4] | EC50 (Schistosoma mansoni [11]) | EC50 (Schistosoma mansoni [12]) | further results |
| --- | --- | --- | --- | --- | --- | --- | --- | --- | --- | --- | --- | --- |
| 40 min | 1.16 L/h/kg | 0.433 µg·h/mL | 88.7% | 54% | 0.182 µg/mL |  |  | Fc1c(-c2c(C(F)(F)F)nc3cnc(-c4cccc(OC(F)(F)F)c4)cn23)ccc2[nH]ncc12 | 9.71 µM | 0.0234 µM | 0.0206 µM | concentration at 24 h [1]: 0.00887 µg/mL; Vd [2]: 5.68 L/kg; bioavailability [3]: 114%; half-life [6]: 348 min |
| 15 min | 1.08 L/h/kg | 0.466 µg·h/mL |  |  |  | 4.14 µg/mL |  | CC(C)c1nc2cnc(-c3ccc(F)c(C(F)(F)F)c3)cn2c1-c1c(F)cc(O)cc1F | 7.13 µM |  | < 0.0462 µM |  |
|  | 0.0856 L/h/kg |  |  |  | 0.655 µg/mL | 1.1 µg/mL | 4.5 = | Fc1c(-c2c(C(F)(F)F)nc3cnc(-c4cccc(C(F)(F)C(F)(F)F)c4)cn23)ccc2[nH]ncc12 | 10.9 µM |  |  |  |
| 25 min |  |  |  |  | 0.0523 µg/mL | 1.25 µg/mL |  | CC(C)c1cc(-c2cn3c(-c4ccc5[nH]ncc5c4F)c(C(F)(F)F)nc3cn2)ccc1F | > 17 µM | < 0.00267 µM |  |  |
|  |  |  |  |  | 0.298 µg/mL | 1.5 µg/mL | 5.29 = | Fc1ccc(-c2cn3c(-c4ccc5[nH]ncc5c4F)c(C(F)(F)F)nc3cn2)cc1C(F)(F)F | 16.6 µM |  |  | Efficacy (Schistosoma mansoni [16]): 1.84% |
| 79.8 min |  | 0.53 µg·h/mL |  |  | 0.295 µg/mL | 0.104 µg/mL | 6.53 = | CC(C)c1cc(-c2cn3c(-c4ccc5[nH]ncc5c4F)c(C4CC4)nc3cn2)ccc1F | 15.8 µM |  |  | bioavailability [3]: 149%; half-life [6]: 371 min |
|  |  |  |  |  |  |  | 4.82 = | CC(C)c1nc2cnc(-c3cccc(C(F)(F)F)c3)cn2c1-c1ccc(O)cc1F | 9 µM | 0.0792 µM | < 0.122 µM | remaining at 0.5 h, 1 µM [17]: 54.4%; CC50 [18]: 14.5 µM; Binding [19]: 99.945%; solubility kinetic at 24 h [20]: 6.8 µM (≈ 2.82 µg/mL) |
|  |  |  | 73.4% | 73.6% |  |  |  | Fc1ccc(-c2cn3c(-c4ccc5[nH]ncc5c4F)c(C4CCC4)nc3cn2)cc1C(F)(F)F |  | 0.036 µM | 0.0368 µM |  |
|  |  |  | 84.9% | 40.2% |  |  |  | Oc1cc(F)c(-c2c(C3CC3)nc3cnc(-c4ccc(F)c(S(F)(F)(F)(F)F)c4)cn23)c(F)c1 | 10.1 µM | 0.0104 µM | 0.00578 µM | solubility kinetic at 24 h [20]: 41.1 µM (≈ 20.9 µg/mL) |
